Test results from ChEMBL document CHEMBL1148641, “Design and synthesis of novel sulfonamide-containing bradykinin hB2 receptor antagonists. 1. Synthesis and SAR of alpha,alpha-dimethylglycine sulfonamides” (J Med Chem, 2006).

Legend:
[1] = target: T1, B2 bradykinin receptor (Homo sapiens, UniProt P30411); assay: Displacement of [3H]BK from human B2 receptor transfected in CHO cells; format: cell-based
T1 sequence (P30411 whole entry): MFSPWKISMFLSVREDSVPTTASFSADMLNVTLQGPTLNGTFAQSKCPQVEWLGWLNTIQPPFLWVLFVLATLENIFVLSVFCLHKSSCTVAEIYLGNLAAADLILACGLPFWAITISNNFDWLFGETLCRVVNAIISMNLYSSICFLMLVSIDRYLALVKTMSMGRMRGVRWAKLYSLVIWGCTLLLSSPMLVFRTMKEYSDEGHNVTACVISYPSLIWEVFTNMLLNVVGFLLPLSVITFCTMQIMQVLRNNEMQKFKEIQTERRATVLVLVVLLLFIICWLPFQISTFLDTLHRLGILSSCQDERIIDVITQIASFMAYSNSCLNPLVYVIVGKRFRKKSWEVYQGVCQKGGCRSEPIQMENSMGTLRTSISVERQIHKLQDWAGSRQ
Outline: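 Membranes from stably transfected CHO cells (100-150 µg/mL) incubated 60 min at room temperature with [³H]BK at 0.1-0.2 nM in TES buffer pH 7.4 with 1,10-phenanthroline, bacitracin and BSA, 1% DMSO final. Competitor 1 pM-10 µM; nonspecific binding with 1 µM BK. Filtration, scintillation counting; IC50 converted to pKi by Cheng-Prusoff.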

[2] = target: T1, B2 bradykinin receptor; assay: Activity at human B2 receptor transfected in CHO cells assessed as ability to antagonize BK-induced inositol-phosphate accumulation; format: functional, cell-based; details: read-out: pA2 (converted)
Outline: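 Stably transfected CHO cells (1.8 × 10⁵/well) grown overnight at 37 °C, then labeled 24 h with [³H]myo-inositol (1 µCi/well). Antagonist preincubation 20 min at a nanomolar concentration, then BK 1 × 10^-11 to 1 × 10^-5 M for 40 min at 37 °C in LiCl-containing buffer, pH 7.4. IP1 radioactivity by liquid scintillation; pA₂ from EC50 concentration-ratios of sigmoidal fits.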

[3] = system: Cavia porcellus; assay: Reduction in hypotensive effect in guinea pig intratracheally administered at 300 nmol/kg for 60 min; format: functional; design: scale not given: the % may be the effect or the level left
Outline: (§1)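 Anesthetized guinea pigs given compound intratracheally at 300 nmol/kg. BK-induced bronchoconstriction and BK-induced hypotension followed over time after dosing.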

[4] = system: Cavia porcellus; assay: Inhibition of BK-induced bronchoconstriction in guinea pig intratracheally administered at 300 nmol/kg for 210 min; format: functional; details: inhaled or nasal, 3.5 h; outline: as §1

Row | SMILES | Ki [1] [nM] | Kb [2] [nM] | other results
1 | Cc1ccc2cccc(OCc3c(Cl)ccc(S(=O)(=O)NC(C)(C)C(=O)NCCN)c3Cl)c2n1 | 100 |  | 
2 | Cc1ccc2cccc(OCc3c(Cl)ccc(S(=O)(=O)NC(C)(C)C(=O)NCCCNCc4ccc(F)cc4)c3Cl)c2n1 | 398 |  | 
3 | Cc1ccc2cccc(OCc3c(Cl)ccc(S(=O)(=O)NC(C)(C)C(=O)NCCCCN)c3Cl)c2n1 | 200 |  | 
4 | Cc1ccc2cccc(OCc3c(Cl)ccc(S(=O)(=O)NC(C)(C)C(=O)N4CCN(CCCCCCN=C(N)N)CC4)c3Cl)c2n1 | 1.58 | 7.94 | 
5 | Cc1ccc2cccc(OCc3c(Cl)ccc(S(=O)(=O)NC(C)(C)C(=O)NCCCN4CCOCC4)c3Cl)c2n1 | 631 |  | 
6 | Cc1cc(C)c2cccc(OCc3c(Cl)ccc(S(=O)(=O)NC(C)(C)C(=O)N4CCN(C(=N)NCCCN)CC4)c3Cl)c2n1 | 1 | 2.51 | 
7 | Cc1ccc2cccc(OCc3c(Cl)ccc(S(=O)(=O)NC(C)(C)C(=O)NCC4CCNCC4)c3Cl)c2n1 | 158 |  | 
8 | Cc1ccc2cccc(OCc3c(Cl)ccc(S(=O)(=O)NC(C)(C)C(=O)N4CCN(C(=O)C[C@@H](N)CCCCN(C)C)CC4)c3Cl)c2n1 | 0.631 | 39.8 | 
9 | Cc1ccc2cccc(OCc3c(Cl)ccc(S(=O)(=O)NC(C)(C)C(=O)N4CCN(C(=N)NCCCN)CC4)c3Cl)c2n1 | 1.58 | 11 | 
10 | Cc1ccc2cccc(OCc3c(Cl)ccc(S(=O)(=O)NC(C)(C)C(=O)N4CCN(C(=O)C[C@@H](N)CCCCN=C(N)N)CC4)c3Cl)c2n1 | 1.26 | 7.94 | 
11 | Cc1cc(C)c2cccc(OCc3c(Cl)ccc(S(=O)(=O)NC(C)(C)C(=O)N4CCN(C(=O)[C@@H](N)CCCCN(C)C)CC4)c3Cl)c2n1 |  | 3.16 | 
12 | Cc1ccc2cccc(OCc3c(Cl)ccc(S(=O)(=O)NC(C)(C)C(=O)N4CCN(C(=O)C[C@@H](N)CCCN(C)C)CC4)c3Cl)c2n1 | 0.794 | 39.8 | 
13 | Cc1ccc2cccc(OCc3c(Cl)ccc(S(=O)(=O)NC(C)(C)C(=O)NCCCNCc4ccc(C(N)=O)cc4)c3Cl)c2n1 | 126 |  | 
14 | Cc1ccc2cccc(OCc3c(Cl)ccc(S(=O)(=O)NC(C)(C)C(=O)N4CCCNCC4)c3Cl)c2n1 | 25.1 |  | 
15 | Cc1ccc2cccc(OCc3c(Cl)ccc(S(=O)(=O)NC(C)(C)C(=O)NCCCNCc4c[nH]cn4)c3Cl)c2n1 | 158 |  | 
16 | Cc1ccc2cccc(OCc3c(Cl)ccc(S(=O)(=O)NC(C)(C)C(=O)NCCN=C(N)N)c3Cl)c2n1 | 20 |  | 
17 | Cc1ccc2cccc(OCc3c(Cl)ccc(S(=O)(=O)NC(C)(C)C(=O)NCCCNCc4ccccn4)c3Cl)c2n1 | 39.8 |  | 
18 | Cc1ccc2cccc(OCc3c(Cl)ccc(S(=O)(=O)NC(C)(C)C(=O)NCCN4CCCCC4)c3Cl)c2n1 | 316 |  | 
19 | Cc1ccc2cccc(OCc3c(Cl)ccc(S(=O)(=O)NC(C)(C)C(=O)NCCCN=C(N)N)c3Cl)c2n1 | 39.8 |  | 

Row | SMILES | Ki [1] [nM] | Kb [2] [nM] | other results
20 | Cc1ccc(CNCCCNC(=O)C(C)(C)NS(=O)(=O)c2ccc(Cl)c(COc3cccc4ccc(C)nc34)c2Cl)cc1 | 200 |  | 
21 | Cc1ccc2cccc(OCc3c(Cl)ccc(S(=O)(=O)NC(C)(C)C(=O)NCCCNCc4ccc(N(C)C)cc4)c3Cl)c2n1 | 158 |  | 
22 | Cc1cc(C)c2cccc(OCc3c(Cl)ccc(S(=O)(=O)NC(C)(C)C(=O)N4CCN(C(=O)[C@@H](N)CCCN(C)C)CC4)c3Cl)c2n1 | 0.398 | 0.794 | Activity [3]: 30%; inhibition in vivo at 0.3 µmol/kg [4]: 80%
23 | Cc1ccc2cccc(OCc3c(Cl)ccc(S(=O)(=O)NC(C)(C)C(=O)N4CCN(C(=N)N)CC4)c3Cl)c2n1 | 3.98 | 39.8 | 
24 | Cc1ccc2cccc(OCc3c(Cl)ccc(S(=O)(=O)NC(C)(C)C(=O)NCCCNCc4ccc(S(C)(=O)=O)cc4)c3Cl)c2n1 | 79.4 |  | 
25 | Cc1ccc2cccc(OCc3c(Cl)ccc(S(=O)(=O)NC(C)(C)C(=O)NCCc4ccccc4)c3Cl)c2n1 | > 10000 |  | 
26 | Cc1ccc2cccc(OCc3c(Cl)ccc(S(=O)(=O)NC(C)(C)C(=O)N4CCN(CCCCCCN)CC4)c3Cl)c2n1 | 2.51 | 20 | 
27 | Cc1ccc2cccc(OCc3c(Cl)ccc(S(=O)(=O)NC(C)(C)C(=O)NCCN4CCOCC4)c3Cl)c2n1 | 2510 |  | 
28 | Cc1ccc2cccc(OCc3c(Cl)ccc(S(=O)(=O)NC(C)(C)C(=O)NCCCNCc4ccoc4)c3Cl)c2n1 | 316 |  | 
29 | Cc1ccc2cccc(OCc3c(Cl)ccc(S(=O)(=O)NC(C)(C)C(=O)N=C(N)N)c3Cl)c2n1 | 63.1 |  | 
30 | Cc1ccc2cccc(OCc3c(Cl)ccc(S(=O)(=O)NC(C)(C)C(=O)N4CCCNCCC4)c3Cl)c2n1 | 100 |  | 
31 | Cc1ccc2cccc(OCc3c(Cl)ccc(S(=O)(=O)NC(C)(C)C(=O)N4CCN(C(=O)CN5CCNCC5)CC4)c3Cl)c2n1 | 3.98 | 25.1 | 
32 | Cc1ccc2cccc(OCc3c(Cl)ccc(S(=O)(=O)NC(C)(C)C(=O)N4CCN(C(=N)NCCCCCCN)CC4)c3Cl)c2n1 | 1 | 7.94 | 
33 | Cc1ccc2cccc(OCc3c(Cl)ccc(S(=O)(=O)NC(C)(C)C(=O)NC4CCNCC4)c3Cl)c2n1 | 79.4 |  | 
34 | COCCNC(=O)C(C)(C)NS(=O)(=O)c1ccc(Cl)c(COc2cccc3ccc(C)nc23)c1Cl | 7940 |  | 
35 | Cc1ccc2cccc(OCc3c(Cl)ccc(S(=O)(=O)NC(C)(C)C(=O)NCCCNC(=O)c4ccc(C(=N)N)cc4)c3Cl)c2n1 | 20 |  | 
36 | COc1ccc(CNCCCNC(=O)C(C)(C)NS(=O)(=O)c2ccc(Cl)c(COc3cccc4ccc(C)nc34)c2Cl)cc1 | 200 |  | 
37 | CC(=O)N[C@@H](CCCCN(C)C)C(=O)N1CCN(C(=O)C(C)(C)NS(=O)(=O)c2ccc(Cl)c(COc3cccc4ccc(C)nc34)c2Cl)CC1 | 10 | 20 | 
38 | Cc1ccc2cccc(OCc3c(Cl)ccc(S(=O)(=O)NC(C)(C)C(=O)NCCCNCc4ccc(Cl)cc4)c3Cl)c2n1 | 794 |  | 

Row | SMILES | Ki [1] [nM] | Kb [2] [nM] | other results
39 | COCCCNC(=O)C(C)(C)NS(=O)(=O)c1ccc(Cl)c(COc2cccc3ccc(C)nc23)c1Cl | 398 |  | 
40 | Cc1ccc2cccc(OCc3c(Cl)ccc(S(=O)(=O)NC(C)(C)C(=O)N4CCN(CCN=C(N)N)CC4)c3Cl)c2n1 | 10 | 39.8 | 
41 | Cc1cc(C)c2cccc(OCc3c(Cl)ccc(S(=O)(=O)NC(C)(C)C(=O)NCCCN)c3Cl)c2n1 | 25.1 |  | 
42 | Cc1ccc2cccc(OCc3c(Cl)ccc(S(=O)(=O)NC(C)(C)C(=O)NCc4ccccc4)c3Cl)c2n1 | > 10000 |  | 
43 | Cc1cc(C)c2cccc(OCc3c(Cl)ccc(S(=O)(=O)NC(C)(C)C(=O)N4CCN(C(=O)C[C@@H](N)CCCCN(C)C)CC4)c3Cl)c2n1 | 0.501 | 2.51 | 
44 | Cc1ccc2cccc(OCc3c(Cl)ccc(S(=O)(=O)NC(C)(C)C(=O)NCCCc4ccccc4)c3Cl)c2n1 | > 10000 |  | 
45 | Cc1ccc2cccc(OCc3c(Cl)ccc(S(=O)(=O)NC(C)(C)C(=O)NCCCNCc4ccc(O)cc4)c3Cl)c2n1 | 79.4 |  | 
46 | Cc1ccc2cccc(OCc3c(Cl)ccc(S(=O)(=O)NC(C)(C)C(=O)N4CCNCC4)c3Cl)c2n1 | 25.1 |  | 
47 | Cc1cc(C)c2cccc(OCc3c(Cl)ccc(S(=O)(=O)NC(C)(C)C(=O)NCCCNc4ccc(C(=N)N)cc4)c3Cl)c2n1 | 7.94 |  | 
48 | Cc1ccc2cccc(OCc3c(Cl)ccc(S(=O)(=O)NC(C)(C)C(=O)N4CCN(C(=O)[C@@H](N)CCCCN(C)C)CC4)c3Cl)c2n1 | 2 | 11.2 | 
49 | Cc1cc(C)c2cccc(OCc3c(Cl)ccc(S(=O)(=O)NC(C)(C)C(=O)N4CCN(C(=O)C[C@@H](N)CCCN(C)C)CC4)c3Cl)c2n1 | 0.631 | 2.51 | 
50 | Cc1cc(C)c2cccc(OCc3c(Cl)ccc(S(=O)(=O)N4CCC[C@@H]4C(=O)NCCCNC(=O)c4ccc(C(=N)N)cc4)c3Cl)c2n1 | 0.794 |  | 
51 | Cc1ccc2cccc(OCc3c(Cl)ccc(S(=O)(=O)NC(C)(C)C(=O)NCCCNCc4ccccc4)c3Cl)c2n1 | 200 |  | 
52 | Cc1ccc2cccc(OCc3c(Cl)ccc(S(=O)(=O)NC(C)(C)C(=O)NCCCN(C)C)c3Cl)c2n1 | 200 |  | 
53 | Cc1ccc2cccc(OCc3c(Cl)ccc(S(=O)(=O)NC(C)(C)C(=O)N4CCN(C(=O)[C@@H](N)CCCN(C)C)CC4)c3Cl)c2n1 | 0.398 | 25.1 | 
54 | Cc1ccc2cccc(OCc3c(Cl)ccc(S(=O)(=O)NC(C)(C)C(=O)Nc4ccccc4)c3Cl)c2n1 | 7940 |  | 
55 | Cc1ccc2cccc(OCc3c(Cl)ccc(S(=O)(=O)NC(C)(C)C(=O)NCCCN4CCN(C)CC4)c3Cl)c2n1 | 251 |  | 
56 | Cc1ccc2cccc(OCc3c(Cl)ccc(S(=O)(=O)NC(C)(C)C(=O)NCCCN)c3Cl)c2n1 | 158 |  | 
